Test results: ChEMBL document CHEMBL2384906, “Biological activity, design, synthesis and structure activity relationship of some novel derivatives of curcumin containing sulfonamides” (Eur J Med Chem, 2013)
≈ marks a conversion by molar mass, not a printed value. Calls of active or inactive are those of the source. No cut-off for these calls is given here.

Legend:
Bacillus cereus [1] = test: Antimicrobial activity against Bacillus cereus MTCC 7350 assessed as diameter of inhibition zone at 40 uM after 24 hrs by Kirby -Baur disc diffusion method; format: functional
Outline: (§1)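 Kirby-Bauer disc diffusion was used. Acetone stocks (160 µM) were serially doubled down to 80, 40 and 20 µM. 4 µL of each went onto 5 mm sterile paper discs, which were dried 30 min at 50 °C. Inoculum was 1.5 × 10⁸ CFU/mL diluted to 3 × 10² CFU/mL, and 50 µL was spread on Mueller-Hinton agar. After 24 h at 37 °C the inhibition-zone diameter was measured. Ciprofloxacin served as positive control.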

Curvularia lunata [2] = test: Antifungal activity against Curvularia lunata MTCC 581 assessed as zone of inhibition at 40 uM after 48 hrs by disc diffusion method; format: functional
Outline: (§2)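 Spores from 4-day potato dextrose agar cultures, suspended in sterile water at 1.5 × 10⁵ CFU/mL. 0.2 mL was spread on potato dextrose agar. 5 mm filter-paper discs soaked with test compound were laid on the lawn. Incubation was 48 h at 28 °C, then the inhibition zone was measured in mm. Fluconazole was the positive control and acetone the negative control.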

Trichoderma viride [3] = test: Antifungal activity against Trichoderma viride MTCC 1107 after 48 hrs; format: functional; details: MTCC 1107, 48 h
Aspergillus niger [4] = test: Antifungal activity against Aspergillus niger MTCC 1108 assessed as zone of inhibition at 20 uM after 48 hrs by disc diffusion method; format: functional; outline: as §2
Escherichia coli [5] = test: Antimicrobial activity against Escherichia coli ATCC 35218 assessed as diameter of inhibition zone at 40 uM after 24 hrs by Kirby -Baur disc diffusion method; format: functional; details: ATCC 35218, 24 h, read-out: DIZ; outline: as §1
Pseudomonas aeruginosa [6] = test: Antimicrobial activity against Pseudomonas aeruginosa ATCC 15499 after 24 hrs by broth micro serial dilution method; format: functional; details: ATCC 15499, 24 h
Outline: (§3)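 This was broth microdilution in autoclaved Mueller-Hinton broth. 150 µL of compound per well was serially diluted […], and 50 µL of test organism was added. Plates were incubated 24 h at 37 °C and optical density was read.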

Escherichia coli [7] = test: Antimicrobial activity against Escherichia coli ATCC 35218 after 24 hrs by broth micro serial dilution method; format: functional; details: ATCC 35218, 24 h; outline: as §3
Trichoderma viride [8] = test: Antifungal activity against Trichoderma viride MTCC 1107 assessed as zone of inhibition at 20 uM after 48 hrs by disc diffusion method; format: functional; outline: as §2
HepG2 = test: Cytotoxicity against human HepG2 cells after 24 hrs by MTT assay; format: functional, cell-based
Outline: (§4)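 The MTT assay seeded 5 × 10⁴ cells per well and grew them 24 h in RPMI 1640 with compound at 2.5–200 µM. Medium without cells was the blank and adriamycin the positive control. MTT was added for 4 h at 37 °C, formazan was solubilised, and absorbance was read at 570 nm. IC50 is the concentration that cuts viability 50% against untreated cells.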

Staphylococcus aureus [9] = test: Antimicrobial activity against Staphylococcus aureus ATCC 11632 after 24 hrs by broth micro serial dilution method; format: functional; details: ATCC 11632, 24 h; outline: as §3
Curvularia lunata [10] = test: Antifungal activity against Curvularia lunata MTCC 581 after 48 hrs; format: functional; details: MTCC 581, 48 h
Bacillus cereus [11] = test: Antimicrobial activity against Bacillus cereus MTCC 7350 assessed as diameter of inhibition zone at 80 uM after 24 hrs by Kirby -Baur disc diffusion method; format: functional; details: MTCC 7350, 24 h, read-out: DIZ; outline: as §1
Aspergillus flavus [12] = test: Antifungal activity against Aspergillus flavus MTCC 1021 after 48 hrs; format: functional
Staphylococcus aureus [13] = test: Antimicrobial activity against Staphylococcus aureus ATCC 11632 assessed as diameter of inhibition zone at 80 uM after 24 hrs by Kirby -Baur disc diffusion method; format: functional; details: ATCC 11632, 24 h, read-out: DIZ; outline: as §1
Pseudomonas aeruginosa [14] = test: Antimicrobial activity against Pseudomonas aeruginosa ATCC 15499 assessed as diameter of inhibition zone at 40 uM after 24 hrs by Kirby -Baur disc diffusion method; format: functional; details: ATCC 15499, 24 h, read-out: DIZ; outline: as §1
Aspergillus niger [15] = test: Antifungal activity against Aspergillus niger MTCC 1108 after 48 hrs; format: functional; details: MTCC 1108, 48 h
Staphylococcus aureus [16] = test: Antimicrobial activity against Staphylococcus aureus ATCC 11632 assessed as diameter of inhibition zone at 40 uM after 24 hrs by Kirby -Baur disc diffusion method; format: functional; outline: as §1
Salmonella typhi [17] = test: Antimicrobial activity against Salmonella typhi ATCC 23564 assessed as diameter of inhibition zone at 20 uM after 24 hrs by Kirby -Baur disc diffusion method; format: functional, Salmonella enterica subsp. enterica serovar Typhi; details: Salmonella enterica, ATCC 23564, 24 h; read-out: DIZ
Trichoderma viride [18] = test: Antifungal activity against Trichoderma viride MTCC 1107 assessed as zone of inhibition at 80 uM after 48 hrs by disc diffusion method; format: functional; details: MTCC 1107, 48 h, read-out: IZ; outline: as §2
Escherichia coli [19] = test: Antimicrobial activity against Escherichia coli ATCC 35218 assessed as diameter of inhibition zone at 80 uM after 24 hrs by Kirby -Baur disc diffusion method; format: functional; details: ATCC 35218, 24 h, read-out: DIZ; outline: as §1
Aspergillus niger [20] = test: Antifungal activity against Aspergillus niger MTCC 1108 assessed as zone of inhibition at 40 uM after 48 hrs by disc diffusion method; format: functional; outline: as §2
Aspergillus flavus [21] = test: Antifungal activity against Aspergillus flavus MTCC 1021 assessed as zone of inhibition at 80 uM after 48 hrs by disc diffusion method; format: functional; outline: as §2
QG-56 = test: Cytotoxicity against human QG56 cells after 24 hrs by MTT assay; format: functional, cell-based; outline: as §4
HCT-116 = test: Cytotoxicity against human HCT116 cells after 24 hrs by MTT assay; format: functional, cell-based; outline: as §4
Curvularia lunata [22] = test: Antifungal activity against Curvularia lunata MTCC 581 assessed as zone of inhibition at 80 uM after 48 hrs by disc diffusion method; format: functional; details: MTCC 581, 48 h, read-out: IZ; outline: as §2
Salmonella typhi [23] = test: Antimicrobial activity against Salmonella typhi ATCC 23564 assessed as diameter of inhibition zone at 80 uM after 24 hrs by Kirby -Baur disc diffusion method; format: functional, Salmonella enterica subsp. enterica serovar Typhi; details: Salmonella enterica, ATCC 23564, 24 h; read-out: DIZ
Trichoderma viride [24] = test: Antifungal activity against Trichoderma viride MTCC 1107 assessed as zone of inhibition at 40 uM after 48 hrs by disc diffusion method; format: functional; details: MTCC 1107, 48 h, read-out: IZ; outline: as §2
Mus musculus = test: Antiinflammatory activity in mouse assessed as inhibition of carrageenan-induced increase in paw volume at 200 mg/kg administered 1 hr prior to carrageenan challenge measured after 3 hrs relative to control; format: functional
Outline: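 Mice were fasted 2 h and placed in groups of five. Controls received saline i.p. Phenylbutazone was given at 100 mg/kg i.p., curcumin at 200 mg/kg i.p., and derivatives at 200 mg/kg. After 1 h, 0.1 mL of 1% carrageenan in saline was injected subplantar into the right hind paw. Paw volume was followed by plethysmometer for 3 h, and % inhibition was calculated as (Vc − Vt)/Vc × 100.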

Pseudomonas aeruginosa [25] = test: Antimicrobial activity against Pseudomonas aeruginosa ATCC 15499 assessed as diameter of inhibition zone at 20 uM after 24 hrs by Kirby -Baur disc diffusion method; format: functional; details: ATCC 15499, 24 h, read-out: DIZ; outline: as §1
Curvularia lunata [26] = test: Antifungal activity against Curvularia lunata MTCC 581 assessed as zone of inhibition at 20 uM after 48 hrs by disc diffusion method; format: functional; outline: as §2
Bacillus cereus [27] = test: Antimicrobial activity against Bacillus cereus MTCC 7350 after 24 hrs by broth micro serial dilution method; format: functional; details: MTCC 7350, 24 h; outline: as §3
Pseudomonas aeruginosa [28] = test: Antimicrobial activity against Pseudomonas aeruginosa ATCC 15499 assessed as diameter of inhibition zone at 80 uM after 24 hrs by Kirby -Baur disc diffusion method; format: functional; details: ATCC 15499, 24 h, read-out: DIZ; outline: as §1
Escherichia coli [29] = test: Antimicrobial activity against Escherichia coli ATCC 35218 assessed as diameter of inhibition zone at 20 uM after 24 hrs by Kirby -Baur disc diffusion method; format: functional; outline: as §1
Salmonella typhi [30] = test: Antimicrobial activity against Salmonella typhi ATCC 23564 assessed as diameter of inhibition zone at 40 uM after 24 hrs by Kirby -Baur disc diffusion method; format: functional, Salmonella enterica subsp. enterica serovar Typhi; details: Salmonella enterica, ATCC 23564, 24 h; read-out: DIZ
HeLa = test: Cytotoxicity against human HeLa cells after 24 hrs by MTT assay; format: functional, cell-based; outline: as §4
Staphylococcus aureus [31] = test: Antimicrobial activity against Staphylococcus aureus ATCC 11632 assessed as diameter of inhibition zone at 20 uM after 24 hrs by Kirby -Baur disc diffusion method; format: functional; outline: as §1
Salmonella typhi [32] = test: Antimicrobial activity against Salmonella typhi ATCC 23564 after 24 hrs by broth micro serial dilution method; format: functional, Salmonella enterica subsp. enterica serovar Typhi; details: Salmonella enterica, ATCC 23564, 24 h
Aspergillus niger [33] = test: Antifungal activity against Aspergillus niger MTCC 1108 assessed as zone of inhibition at 80 uM after 48 hrs by disc diffusion method; format: functional; details: MTCC 1108, 48 h, read-out: IZ; outline: as §2

COc1cc(/C=C/C(CC(/C=C/c2ccc(O)c(OC)c2)=N/c2ccc(S(N)(=O)=O)cc2)=N\c2ccc(S(N)(=O)=O)cc2)ccc1O
diameter of the inhibition zone (DIZ) (Bacillus cereus [1]): inactive | inhibition zone (IZ) (Curvularia lunata [2]): inactive | MIC (Trichoderma viride [3]): 40 µM (≈ 27.1 µg/mL) | inhibition zone (IZ) (Aspergillus niger [4]): inactive | zone of inhibition at 40 µM (Escherichia coli [5]): 10 mm | MIC (Pseudomonas aeruginosa [6]): 40 µM (≈ 27.1 µg/mL) | MIC (Escherichia coli [7]): 40 µM (≈ 27.1 µg/mL) | inhibition zone (IZ) (Trichoderma viride [8]): inactive | IC50 (HepG2): > 100 µM | MIC (Staphylococcus aureus [9]): > 80 µM | MIC (Curvularia lunata [10]): > 80 µM | zone of inhibition at 80 µM (Bacillus cereus [11]): 11 mm | MIC (Aspergillus flavus [12]): inactive | zone of inhibition at 80 µM (Staphylococcus aureus [13]): 10 mm | zone of inhibition at 40 µM (Pseudomonas aeruginosa [14]): 11 mm | MIC (Aspergillus niger [15]): > 80 µM | diameter of the inhibition zone (DIZ) (Staphylococcus aureus [16]): inactive | zone of inhibition at 20 µM (Salmonella typhi [17]): 9 mm | zone of inhibition at 80 µM (Trichoderma viride [18]): 11 mm | zone of inhibition at 80 µM (Escherichia coli [19]): 12 mm | inhibition zone (IZ) (Aspergillus niger [20]): inactive | inhibition zone (IZ) (Aspergillus flavus [21]): inactive | IC50 (QG-56): > 100 µM | IC50 (HCT-116): 100 µM | zone of inhibition at 80 µM (Curvularia lunata [22]): 9 mm | zone of inhibition at 80 µM (Salmonella typhi [23]): 16 mm | zone of inhibition at 40 µM (Trichoderma viride [24]): 10 mm | inhibition in vivo at 200 mg/kg (Mus musculus): 12.9% | zone of inhibition at 20 µM (Pseudomonas aeruginosa [25]): 9 mm | inhibition zone (IZ) (Curvularia lunata [26]): inactive | MIC (Bacillus cereus [27]): 40 µM (≈ 27.1 µg/mL) | zone of inhibition at 80 µM (Pseudomonas aeruginosa [28]): 18 mm | diameter of the inhibition zone (DIZ) (Escherichia coli [29]): inactive | zone of inhibition at 40 µM (Salmonella typhi [30]): 11 mm | IC50 (HeLa): 100 µM | diameter of the inhibition zone (DIZ) (Staphylococcus aureus [31]): inactive | MIC (Salmonella typhi [32]): 40 µM (≈ 27.1 µg/mL) | zone of inhibition at 80 µM (Aspergillus niger [33]): 9 mm
